Screening results: PubChem BioAssay, several laboratories
UBC9 SUMO inh: SUMOylation inhibition; P63279; HTRF SUMOylation assay, SAE1/SAE2 + UBC9, in vitro; AID 2006; 0.36% of 290,000 active; inhibition, % at 35 µM; in the data active = inhibition above about 50%, passing the limit was not always enough
Target sequence (P63279 whole entry, looked up): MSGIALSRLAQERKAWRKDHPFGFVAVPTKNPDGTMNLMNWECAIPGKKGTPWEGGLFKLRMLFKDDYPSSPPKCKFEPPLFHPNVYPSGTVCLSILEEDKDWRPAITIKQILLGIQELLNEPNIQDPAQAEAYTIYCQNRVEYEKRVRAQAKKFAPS
PfG6PD inh: PfG6PD (Plasmodium falciparum) enzyme inhibition; 0.78% of 350,000 active; PfGluPho enzyme, NADPH resazurin-diaphorase fluorescence; inhibition, % at 20 µM; AID 504690;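 active = inhibition reaching at least a set limit at 20 µM in the primary screen, cut at about 59% in these data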
M18AAP inhibitor: blocks P. falciparum M18 aspartyl aminopeptidase. recombinant PfM18AAP, H-Glu-NHMec fluorogenic cleavage. inhibition, % at 7.35 µM. 1.2% of 290,000 active. AID 1822;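 active = inhibition above the campaign mean inhibition over all tested compounds plus 3 SD, cut at about 28% in these data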
APOBEC3A inh: blocks human APOBEC3A ssDNA deamination. P31941. recombinant A3A, FAM/TAMRA ssDNA deamination fluorescence. inhibition, % at 20 µM. 0.41% of 330,000 active;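 active = at least 40% inhibition at 20 µM here, with at most 30% in a related deaminase screen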
Target sequence (P31941 whole entry, looked up): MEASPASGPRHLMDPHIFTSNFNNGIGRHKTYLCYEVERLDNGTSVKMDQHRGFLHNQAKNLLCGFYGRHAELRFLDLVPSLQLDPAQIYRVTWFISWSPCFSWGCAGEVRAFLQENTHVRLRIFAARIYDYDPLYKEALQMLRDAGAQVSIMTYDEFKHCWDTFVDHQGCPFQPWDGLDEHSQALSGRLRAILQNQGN
HKDC1 inh: inhibitors of human hexokinase HKDC1; recombinant HKDC1, G6PDH/diaphorase resazurin coupled fluorescence; inhibition, % at 20 µM; 0.16% of 340,000 active; AID 493160;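 active = inhibition above about 35% when tested at 20 µM, limit read from the data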
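Assay system: in-house recombinant HK5 (HKDC1) enzyme. Input: HKDC1 at 5 µg/mL. Medium: Tris pH 8.0 buffer with MgCl2, Tween-20, BSA, BME. Dosing: single 20 µM dose. Schedule: 90 min reaction incubation at room temperature, dark. Signal: resazurin-to-resorufin fluorescence via G6PDH and diaphorase coupling, 525/613 nm. Controls: DMSO-enzyme wells negative, buffer-substituted wells positive.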
A3G deaminase: blocks human APOBEC3G single-stranded DNA deamination. Q9HC16. recombinant A3G, ssDNA deamination FAM/TAMRA fluorescence. inhibition, % at 20 µM. 0.28% of 330,000 active;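 active = inhibition of at least 40% at 20 µM, with no more than 30% in the related APOBEC3A deaminase screen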
A3A conf: confirmation of human APOBEC3A DNA deaminase inhibitors; recombinant A3A, ssDNA deaminase UDG fluorescence assay; AID 493151; shares compounds with APOBEC3A inh; 63% of 1,400 active; inhibition, % at 20 µM;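 active = inhibition reaching a set limit, 80% of the first screen's cutoff, at 20 µM in any replicate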
UDG A3A counter: counter-screen for APOBEC3A inhibitors: UDG | shares compounds with APOBEC3A inh | UDG counterscreen, FAM/TAMRA uracil oligo fluorescence | inhibition, % at 20 µM | 1,000 tested, under 10 active; call rule not given here
APOBEC3G confirm: confirmation of human APOBEC3G DNA deaminase inhibitors | 72% of 890 active | recombinant A3G ssDNA deaminase, UDG/FAM-TAMRA fluorescence | shares compounds with A3G deaminase | inhibition, % at 20 µM | AID 493152;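 active = inhibition reaching a set limit in any replicate at 20 µM, the limit being 80% of the first screen's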
UDG ctr A3G: counter-screen for APOBEC3G inhibitors: E. coli UDG | inhibition, % at 20 µM | AID 504715 | shares compounds with A3G deaminase | UDG counterscreen, FAM/TAMRA oligo fluorescence | 710 tested, under 10 active;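 active = compounds giving 40% or more inhibition at 20 µM in any one of the three replicates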;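 note: inhibitors lower the FAM signal released by uracil excision and alkaline cleavage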
Target sequence (P12295 whole entry, looked up): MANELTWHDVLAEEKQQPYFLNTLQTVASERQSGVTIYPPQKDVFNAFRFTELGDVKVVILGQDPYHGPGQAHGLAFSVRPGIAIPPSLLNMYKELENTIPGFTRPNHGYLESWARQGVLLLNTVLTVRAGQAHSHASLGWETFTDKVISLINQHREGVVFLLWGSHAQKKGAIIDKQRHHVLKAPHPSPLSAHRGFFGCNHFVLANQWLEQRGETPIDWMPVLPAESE
HKDC1 act conf2: confirmation of human HKDC1 activators; shares compounds with HKDC1 inh; recombinant HKDC1, G6PDH/diaphorase resazurin fluorescence; active compounds read low; inhibition, % at 20 µM; 14% of 740 active;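 active = inhibition at or below a set negative limit, negative inhibition meaning the enzyme was activated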
Each line names hits and unclear results; the compound was inactive in the other large screens (follow-up assays come after a bar, where shown). Shown are actives, neighbours in structure and some others; about 2.4% of the full set was active somewhere.

CC1CCC(C)(NS(=O)(=O)OCC(Cl)(Cl)Cl)CC1 (stereo not drawn)	HKDC1 inh 38 | HKDC1 act conf2 inactive
CCN1C(=O)NC(=O)/C(=C/c2cc(C)n(-c3sc(C)c(C)c3C#N)c2C)C1=O	none
CCn1c(NN=O)nc2ccccc21	A3G deaminase 58 | APOBEC3G confirm inactive | UDG ctr A3G inactive
COc1cc(O)cc2c1cc([N+](=O)[O-])c1c(C(=O)O)cc3c(c12)OCO3	HKDC1 inh 36 (no result: UBC9 SUMO inh, M18AAP inhibitor) | HKDC1 act conf2 inactive
Oc1ccc2c3c1O[C@H]1[C@@H](O)CC[C@@]4(O)[C@@H](C2)N(CC2CCC2)CC[C@]314	none (no result: UBC9 SUMO inh, M18AAP inhibitor)
COc1cc2c(cc1O)C[C@H]1NCCc3cc4c(c-2c31)OCO4	APOBEC3A inh 61 | A3A conf 34
COc1cccc(Oc2coc3cc(OC(=O)N(C)C)ccc3c2=O)c1	APOBEC3A inh 99 | A3A conf inactive | UDG A3A counter inactive
CC(=O)OC1N=C(c2ccccc2)c2cc(Br)ccc2NC1=O (stereo not drawn)	none
CC(C)(C#CCCCCC#CC(C)(C)[N+](C)(C)C)[N+](C)(C)C	APOBEC3A inh 51 (no result: PfG6PD inh, HKDC1 inh) | A3A conf 46
CCc1ccccc1NC(=O)CNC1CCCCC1	none
C[C@@H]1CC2(CCCC[N+]2(C)C)C[C@H]1C	APOBEC3A inh 81 | A3A conf 68 | UDG A3A counter inactive
CCN(CC)CCN=Cc1c(O)n(CCC2=CCCCC2)c(=O)[nH]c1=O	none
CCN(CC)CCNC(=O)c1c(O)c2ccccc2n(Cc2ccccc2)c1=O	none
NC(=O)C1CCN(/C=C2\C(=O)NC(=O)N(Cc3ccco3)C2=O)CC1	none
O=Cc1cn(Cc2ccccc2F)c2ccccc12	APOBEC3A inh 45 | A3A conf inactive
O=C(NC(Cc1cnc[nH]1)C(=O)O)c1ccccc1 (stereo not drawn)	none
COc1ccc2[nH]cc(CCN=C(N)N)c2c1	APOBEC3A inh 54 | A3A conf 28 | UDG A3A counter inactive
Nc1cc2nc3ccccc3nc2cc1N	UBC9 SUMO inh 81, A3G deaminase 48 | APOBEC3G confirm 25 | UDG ctr A3G inactive
O=C1NC(=S)NC(=O)C1=Cc1ccc2c(c1)CCN2CCCCl	HKDC1 inh 59 | HKDC1 act conf2 inactive
C/C(=N\Nc1cccc2ccccc12)c1c(O)n(Cc2ccccc2)c(=O)[nH]c1=O	UBC9 SUMO inh 52, A3G deaminase 41 | APOBEC3G confirm inactive | UDG ctr A3G inactive
N#Cc1ccc(NC(=O)CN2CCN(C(=O)c3cccs3)CC2)cc1Cl	none (no result: UBC9 SUMO inh, M18AAP inhibitor)
CC12CCC(=O)CC1CCC1C2C(=O)CC2(C)C1CCC2(C)O (stereo not drawn)	none (no result: UBC9 SUMO inh, M18AAP inhibitor, APOBEC3A inh, A3G deaminase)
N[C@@H](Cc1c[nH]c2ccccc12)c1nnc(SCc2ccc(Cl)cc2)o1	none
Cc1ccccc1N1C(=O)NC(=O)/C(=C\c2ccc3c(c2)CCCN3Cc2ccccc2)C1=O	HKDC1 inh 35 | HKDC1 act conf2 inactive
CCN(CC)CCCNC(=O)c1c(O)c2ccccc2n(Cc2ccccc2)c1=O	HKDC1 inh 83 | HKDC1 act conf2 -37
Nc1c(Br)cc2c3c(cccc13)-c1ccccc1-2	PfG6PD inh 125, HKDC1 inh 70 (no result: UBC9 SUMO inh, M18AAP inhibitor, APOBEC3A inh, A3G deaminase) | HKDC1 act conf2 inactive
O=c1nc(/C=C/c2ccc(Cl)cc2Cl)cc(C(F)(F)F)[nH]1	HKDC1 inh 35 | HKDC1 act conf2 inactive
C/C(=N\NC(=O)c1ccccc1)c1c(O)n(Cc2ccccc2)c(=O)[nH]c1=O	none
COc1cc2c(cc1OC)-c1c3c(cc4c1[C@@H](C2)N(C)CC4)OCO3	A3G deaminase 45 | APOBEC3G confirm inactive
C[N+]12CCC(CC1)C(C#N)(N1CCOCC1)C2 (stereo not drawn)	APOBEC3A inh 46 | A3A conf 81 | UDG A3A counter inactive
C[C@]12CCC(=O)C[C@@H]1CC[C@@H]1[C@@H]2CC[C@]2(C)[C@@H](O)CC[C@@H]12	none (no result: UBC9 SUMO inh, M18AAP inhibitor)
CC1C(c2cccs2)=[N+]([O-])C(C)(C(=O)c2cccs2)N1O (stereo not drawn)	none
CC(=NNC(=S)N1CC2CCC(CC2)C1)c1nccs1	none (no result: UBC9 SUMO inh, M18AAP inhibitor, APOBEC3A inh, A3G deaminase) | HKDC1 act conf2 -42
Nc1c2c(nc3ccccc13)CCN(Cc1ccccc1)C2	none
CC[C@H](C)/C=C(C)/C=C/C1=CC2=C(Cl)C(=O)[C@](C)(OC(C)=O)C(=O)C2=CO1	HKDC1 inh 59 (no result: UBC9 SUMO inh, M18AAP inhibitor) | HKDC1 act conf2 inactive
CN(C)c1nc(-c2ccccc2)[n+](C)s1	none
COc1ccc(-n2c(/C=C/c3ccc(O)c(OC)c3)nc3ccccc3c2=O)cc1	none
COc1ccc(N2C(=O)/C(=C/c3cccs3)C(=O)NC2=S)cc1	none
Cc1ccc(N2C(=O)NC(=O)/C(=C\c3cc(C)n(-c4sc5c(c4C#N)CCCC5)c3C)C2=O)cc1	HKDC1 inh 66 | HKDC1 act conf2 inactive
CC[C@H]1CN(C)CCc2c([nH]c3ccccc23)C(=O)C[C@@H]1/C(=C\OC)C(=O)OC	none (no result: UBC9 SUMO inh, M18AAP inhibitor)
CC1CN(c2ccc([N+](=O)[O-])cc2Cl)CCN1 (stereo not drawn)	none
NC(N)=Nc1ccc2[nH]c3c(c2c1)C[C@@]1(O)[C@H]2Cc4ccc(O)c5c4[C@@]1(CCN2CC1CC1)[C@H]3O5	PfG6PD inh 97, A3G deaminase 84 (no result: UBC9 SUMO inh, M18AAP inhibitor) | APOBEC3G confirm 97 | UDG ctr A3G inactive
CCOC(=O)c1c(-n2c(C)cc(C=C3C(=O)NC(=S)NC3=O)c2C)sc2c1CCCC2	HKDC1 inh 59 | HKDC1 act conf2 inactive
Brc1ccc(C2N3CCCN23)cc1 (stereo not drawn)	none | HKDC1 act conf2 inactive
O=C1C2CCCN2C(c2cccs2)N1c1ccccn1 (stereo not drawn)	A3G deaminase 89 | APOBEC3G confirm inactive | UDG ctr A3G inactive
CN(C)C(=O)Oc1ccc2c(=O)c(Oc3ccccc3Br)coc2c1	none
CCOc1cc(C=C2C(=O)NC(=S)NC2=O)ccc1O	none (no result: UBC9 SUMO inh, M18AAP inhibitor, APOBEC3A inh, A3G deaminase)
CCOC(=O)/C(CCCN(CC)CC)=N\O	APOBEC3A inh 75 | A3A conf 78 | UDG A3A counter inactive
C=CCn1c(O)c(C(C)=Nc2cc(OC)ccc2OC)c(=O)[nH]c1=O	none
CN1CCN(c2nc3ccccc3o2)CC1	none
